15 compounds from ChEMBL document CHEMBL2057074, “Design, synthesis and biological activity of 6-substituted carbamoyl benzimidazoles as new nonpeptidic angiotensin II AT₁ receptor antagonists” (Bioorg Med Chem, 2012) can be followed below.

For series [1], the target named is T1, Type-1 angiotensin II receptor (Homo sapiens, UniProt P30556).
T1 sequence (P30556 whole entry): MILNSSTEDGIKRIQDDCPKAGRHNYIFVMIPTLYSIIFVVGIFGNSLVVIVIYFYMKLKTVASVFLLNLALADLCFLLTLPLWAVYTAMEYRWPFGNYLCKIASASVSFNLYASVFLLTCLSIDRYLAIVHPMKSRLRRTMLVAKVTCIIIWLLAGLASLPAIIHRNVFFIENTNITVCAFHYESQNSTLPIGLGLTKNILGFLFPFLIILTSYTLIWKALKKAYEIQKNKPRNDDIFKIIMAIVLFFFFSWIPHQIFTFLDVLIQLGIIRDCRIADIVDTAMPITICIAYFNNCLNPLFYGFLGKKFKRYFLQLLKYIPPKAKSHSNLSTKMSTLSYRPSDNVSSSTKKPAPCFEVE
Briefly: Displacement of [125I]Sar1Ile8-Ang2 from angiotensin AT1 receptor after 180 mins by gamma counting.

Series [2] in a line: Toxicity against Photobacterium phosphoreum expressing T3 mutation after 15 mins by Microtox assay. In kind it is organism-based. The method in brief: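 Microtox test with luminescent Photobacterium phosphoreum. Samples were incubated with bacteria for 15 min before reading inhibition of bacterial luminescence, testing up to the saturated concentration level. LC50 is the concentration in water inhibiting 50% of the test batch.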

Series [3] deals with T2, Type-1 angiotensin II receptor (Oryctolagus cuniculus, UniProt P34976).
T2 sequence (P34976 whole entry): T1 sequence (P30556 whole entry) with I2M, V49A, I254V, I270V, R272H, R311K, T349S, A353V
Put plainly: Antagonist activity at AT1 receptor in Japanese white rabbit thoracic aorta assessed as inhibition of […] contraction incubated 30 mins post KCl-induction for 1 hr. The format is functional, tissue-based. The note with it: read-out: pA2 (converted). The method in brief:
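Isolated rabbit aortic strips equilibrated 1 h with washes every 15 min. 67 mM KCl was given first to check tissue sensitivity and set the maximal contractile response. After a 30 min washout, test substances or their vehicles were added and contractile responses recorded.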

The subject of a further series is Rattus norvegicus. Briefly: Antihypertensive activity in non-fasted spontaneous hypertensive rat assessed as decrease in mean arterial blood pressure at 10 mg/kg, po by tail plethysmography relative to control. In kind it is functional, Artery. The method, boiled down:
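Male SHR aged 19–21 weeks, conscious and unanesthetised, six per group; controls got vehicle at 10 mL/kg. […] Blood pressure and heart rate measured by tail plethysmography after a warming period; data given as means SEM.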

Molecules are shown by their SMILES. Positions count from the first letter of the chain named. pIC50: −log10 of the molar value. ≈ marks a conversion by molar mass, not a printed value.

As to `CCCc1nc2c(C)cc(C(=O)NCCc3cc(OC)ccc3OC)cc2n1Cc1ccc(-c2ccccc2-c2nnn[nH]2)cc1`, the negative-log IC50 (pIC50) in series [1] is 7.11. Further, the LC50 at 0.25 h in series [2] is over 100 mg/L.

As to `CCCCc1nc(Cl)c(CO)n1Cc1ccc(-c2ccccc2-c2nn[nH]n2)cc1` [LOSARTAN], the median lethal concentration (LC50) at 0.25 h in series [2] is 331 mg/L (≈ 783 µM).

For the compound `CCCc1nc2c(C)cc(-c3nc4ccccc4n3C)cc2n1Cc1ccc(-c2ccccc2C(=O)O)cc1`, in series [2], the LC50 at 0.25 h was 100 mg/L (≈ 194 µM).

For `CCCc1nc2c(C)cc(C(=O)NCc3ccccc3OC)cc2n1Cc1ccc(-c2ccccc2-c2nnn[nH]2)cc1`, the pIC50 in series [1] is 7.71. Also, in series [2], the LC50 at 0.25 h stood at 66 mg/L (≈ 115 µM).

As to `CCCc1nc2c(C)cc(C(=O)NCCc3ccc(F)cc3)cc2n1Cc1ccc(-c2ccccc2-c2nnn[nH]2)cc1`, in series [1], the negative logarithm of the IC50 (pIC50) was 6.68. Also, the LC50 at 0.25 h in series [2] was 60 mg/L (≈ 105 µM).

On to `CCCc1nc2c(C)cc(C(=O)NCCc3ccccc3F)cc2n1Cc1ccc(-c2ccccc2-c2nnn[nH]2)cc1`, for which the pIC50 in series [1] was 7.42. Also, the 50% lethal concentration (LC50) at 0.25 h in series [2] was determined as 17 mg/L (≈ 29.6 µM).

For `CCCc1nc2c(C)cc(C(=O)NCc3ccccc3)cc2n1Cc1ccc(-c2ccccc2-c2nnn[nH]2)cc1`, the pIC50 in series [1] is 6.39. This compound came in with an LC50 at 0.25 h in series [2] of 64 mg/L (≈ 118 µM).

Turning to `CCCc1nc2c(C)cc(C(=O)NCc3cccc(OC)c3)cc2n1Cc1ccc(-c2ccccc2-c2nnn[nH]2)cc1`, the pIC50 in series [1] was 7.11. Moreover, the LC50 at 0.25 h in series [2] is over 100 mg/L.

In turn, `CCCc1nc2c(C)cc(C(=O)NCCc3ccccc3)cc2n1Cc1ccc(-c2ccccc2-c2nnn[nH]2)cc1` showed a pIC50 in series [1] of 8.89. Moreover, the 50% lethal concentration (LC50) at 0.25 h in series [2] was over 100 mg/L. The Kb in series [3] was 0.00479 µM.

In series [1], `CCCc1nc2c(C)cc(C(=O)NCC(C)c3ccccc3)cc2n1Cc1ccc(-c2ccccc2-c2nnn[nH]2)cc1` (stereo not drawn) had a pIC50 of 9.05. Moreover, the LC50 at 0.25 h in series [2] was over 100 mg/L. The Kb in series [3] is 0.0017 µM. Also, the Activity in the series with Rattus norvegicus is over 30 mmHg.

The compound `CCCc1nc2c(C)cc(C(=O)NCc3ccc(OC)cc3)cc2n1Cc1ccc(-c2ccccc2-c2nnn[nH]2)cc1` had a pIC50 in series [1] of 6.93. In addition, in series [2], the LC50 at 0.25 h was over 100 mg/L.

For `CCCc1nc2c(C)cc(C(=O)NCCc3ccc(OC)c(OC)c3)cc2n1Cc1ccc(-c2ccccc2-c2nnn[nH]2)cc1`, in series [1], the pIC50 was 8.43. Moreover, the LC50 at 0.25 h in series [2] is over 100 mg/L. In addition, the Kb in series [3] is 0.00182 µM.

With `CCCc1nc2c(C)cc(C(=O)NCc3ccc(OC)c(OC)c3)cc2n1Cc1ccc(-c2ccccc2-c2nnn[nH]2)cc1`, the pIC50 in series [1] is 7.01. This compound also yielded an LC50 at 0.25 h in series [2] of over 100 mg/L.

With `CCCc1nc2c(C)cc(C(=O)NCCc3ccc(OC)cc3)cc2n1Cc1ccc(-c2ccccc2-c2nnn[nH]2)cc1`, the pIC50 in series [1] was 7.65. Moreover, the LC50 at 0.25 h in series [2] is over 100 mg/L.

For `CCCc1nc2c(C)cc(C(=O)NCCc3cccc(OC)c3)cc2n1Cc1ccc(-c2ccccc2-c2nnn[nH]2)cc1`, the negative logarithm of the IC50 (pIC50) in series [1] was 8.59. This compound also gave an LC50 at 0.25 h in series [2] of over 100 mg/L. Further, in series [3], the Kb was 0.0148 µM.
